Measured values: ChEMBL document CHEMBL3868630, “Synthesis, anti-proliferative activity, SAR study, and preliminary in vivo toxicity study of substituted N,N'-bis(arylmethyl)benzimidazolium salts against a panel of non-small cell lung cancer cell lines” (Bioorg Med Chem, 2017)

Assays:
[1] = Cytotoxicity against human NCI-H23 cells assessed as cell growth at 10 uM after 48 hrs by SRB assay relative to control; type: functional; conditions: NCI-H23, 48 h, read-out: Activity
[2] = Cytotoxicity against human NCI-H460 cells assessed as cell growth at 10 uM after 48 hrs by SRB assay relative to control; type: functional; conditions: NCI-H460, 48 h, read-out: Activity
[3] = Aqueous solubility of the compound; type: physicochemical
[4] = Cytotoxicity against human HCC827 cells assessed as decrease in cell viability after 72 hrs by MTT assay; type: functional, cell-based; conditions: HCC827, 72 h
Summary of the method: (§1)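 Cells kept in RPMI 1640 with 10% FBS at 37 °C, 5% CO2, passaged every 2-3 days; seeded at 5,000-7,000 cells/well and left 24 h. Compounds dissolved in 1% DMSO, diluted in fresh medium to 1, 4, 16 and 32 µM, added in sextuplicate; 72 h exposure. MTT added for 3-4 h, medium removed, DMSO added for 15 min at 37 °C, OD read at 540 nm.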

[5] = Cytotoxicity against human NCI-H226 cells assessed as cell growth at 10 uM after 48 hrs by SRB assay relative to control; type: functional; conditions: NCI-H226, 48 h, read-out: Activity
[6] = Cytotoxicity against human A549 cells assessed as decrease in cell viability after 72 hrs by MTT assay; type: functional, cell-based; conditions: A549, 72 h; summary of the method: as §1
[7] = Cytotoxicity against human NCI-H322M cells assessed as cell growth at 10 uM after 48 hrs by SRB assay relative to control; type: functional; conditions: read-out: Activity
[8] = Cytotoxicity against human NCI-H460 cells assessed as decrease in cell viability after 72 hrs by MTT assay; type: functional, cell-based; conditions: NCI-H460, 72 h; summary of the method: as §1
[9] = Cytotoxicity against human A549 cells assessed as cell growth at 10 uM after 48 hrs by SRB assay relative to control; type: functional; conditions: A549, 48 h, read-out: Activity
[10] = Cytotoxicity against human NCI-H522 cells assessed as cell growth at 10 uM after 48 hrs by SRB assay relative to control; type: functional; conditions: NCI-H522, 48 h, read-out: Activity
[11] = Cytotoxicity against human EKVX cells assessed as cell growth at 10 uM after 48 hrs by SRB assay relative to control; type: functional; conditions: read-out: Activity
[12] = Cytotoxicity against human NCI-H1975 cells assessed as decrease in cell viability after 72 hrs by MTT assay; type: functional, cell-based; conditions: NCI-H1975, 72 h; summary of the method: as §1
[13] = Cytotoxicity against human HOP62 cells assessed as cell growth at 10 uM after 48 hrs by SRB assay relative to control; type: functional; conditions: HOP-62, 48 h, read-out: Activity
[14] = Cytotoxicity against human HOP92 cells assessed as cell growth at 10 uM after 48 hrs by SRB assay relative to control; type: functional; conditions: HOP-92, 48 h, read-out: Activity
[15] = Growth inhibition of human HOP92 cells after 48 hrs by SRB assay; type: functional; conditions: HOP-92, 48 h
[16] = Growth inhibition of human NCI-H226 cells after 48 hrs by SRB assay; type: functional; conditions: NCI-H226, 48 h
[17] = Growth inhibition of human EKVX cells after 48 hrs by SRB assay; type: functional
[18] = Growth inhibition of human HOP62 cells after 48 hrs by SRB assay; type: functional; conditions: HOP-62, 48 h
[19] = Growth inhibition of human NCI-H460 cells after 48 hrs by SRB assay; type: functional; conditions: NCI-H460, 48 h
[20] = Growth inhibition of human NCI-H322M cells after 48 hrs by SRB assay; type: functional
[21] = Growth inhibition of human NCI-H23 cells after 48 hrs by SRB assay; type: functional; conditions: NCI-H23, 48 h
[22] = Growth inhibition of human NCI-H522 cells after 48 hrs by SRB assay; type: functional; conditions: NCI-H522, 48 h
[23] = Growth inhibition of human A549 cells after 48 hrs by SRB assay; type: functional; conditions: A549, 48 h

Work on `O=c1n(Cc2ccc3ccccc3c2)c2ccccc2n1Cc1ccc2ccccc2c1` yielded a growth at 10 µM [1] of 77.7%, a growth at 10 µM [2] of 74.6% and a solubility [3] of under 0.5 mg/mL. The IC50 [4] was over 30 µM, the growth at 10 µM [5] was 83.9% and the IC50 [6] was over 30 µM. The growth at 10 µM [7] was 81.6%, the IC50 [8] was over 30 µM and the growth at 10 µM [9] was 85.2%. For the same molecule, the growth at 10 µM [10] was 73.4%, the growth at 10 µM [11] was 79.5% and the IC50 [12] was 19 µM. It also gave a growth at 10 µM [13] of 62.8% and a growth at 10 µM [14] of 79.9%.

`S=c1n(Cc2ccc3ccccc3c2)c2ccccc2n1Cc1ccc2ccccc2c1` gave a growth at 10 µM [1] of 93.1%, a growth at 10 µM [2] of 69.8% and a solubility [3] of under 0.5 mg/mL. It also gave an IC50 [4] of over 30 µM, a growth at 10 µM [5] of 73.5% and an IC50 [6] of over 30 µM. For the same molecule, the growth at 10 µM [7] was 92.6%, the IC50 [8] was over 30 µM and the growth at 10 µM [9] was 87.6%. For the same molecule, the growth at 10 µM [10] was 88.2%, the growth at 10 µM [11] was 93.1% and the IC50 [12] was over 30 µM. It also gave a growth at 10 µM [13] of 81.9% and a growth at 10 µM [14] of 83.4%.

With `Cc1n(Cc2ccc3ccccc3n2)c2ccccc2[n+]1Cc1ccc2ccccc2n1.[Cl-]` the growth at 10 µM [1] was 75.8%, the growth at 10 µM [2] was 95.8% and the solubility [3] was 1.1 mg/mL. For the same molecule, the IC50 [4] was 7 µM, the growth at 10 µM [5] was 89.6% and the IC50 [6] was 9 µM. The growth at 10 µM [7] was 94.9%, the IC50 [8] was 3 µM and the growth at 10 µM [9] was 87.9%. For the same molecule, the growth at 10 µM [10] was 56.6%, the growth at 10 µM [11] was 102% and the IC50 [12] was 2 µM. It also gave a growth at 10 µM [13] of 82.7% and a growth at 10 µM [14] of 52%.

`COCCOCCOCc1n(Cc2ccc3ccccc3c2)c2ccccc2[n+]1Cc1ccc2ccccc2c1.[Br-]` gave a growth at 10 µM [1] of 5.56%, a growth at 10 µM [2] of 10.3% and a solubility [3] of 0.7 mg/mL. For the same molecule, the IC50 [4] was 5 µM, the growth at 10 µM [5] was 17.2% and the IC50 [6] was 5 µM. The growth at 10 µM [7] was 40.5%, the IC50 [8] was 3 µM and the growth at 10 µM [9] was 33.1%. It also gave a growth at 10 µM [10] of -16.6%, a growth at 10 µM [11] of 47.4% and an IC50 [12] of 3 µM. For the same molecule, the growth at 10 µM [13] was 17.1% and the growth at 10 µM [14] was -32.1%.

`CCCCCCCc1n(Cc2ccc3ccccc3c2)c2ccccc2[n+]1Cc1ccc2ccccc2c1.[Br-]` gave a growth at 10 µM [1] of -76.9%, a growth at 10 µM [2] of -73% and a solubility [3] of under 0.5 mg/mL. It also gave an IC50 [4] of under 1 µM, a growth at 10 µM [5] of -70.8% and an IC50 [6] of under 1 µM. For the same molecule, the growth at 10 µM [7] was -86%, the IC50 [8] was under 1 µM and the growth at 10 µM [9] was -77.5%. It also gave a growth at 10 µM [10] of -81.1%, a growth at 10 µM [11] of -73.5% and an IC50 [12] of under 1 µM. For the same molecule, the growth at 10 µM [13] was -70.6% and the growth at 10 µM [14] was -84.4%.

With `[Br-].c1ccc2cc(Cn3c[n+](Cc4ccc5ccccc5c4)c4ccccc43)ccc2c1` the growth at 10 µM [1] was -0.74%, the GI50 [15] was 0.192 µM and the LC50 [15] was 4.93 µM. For the same molecule, the TGI [15] was 1.57 µM, the growth at 10 µM [2] was -34.2% and the solubility [3] was under 0.5 mg/mL. The IC50 [4] was 3 µM, the growth at 10 µM [5] was 19.6% and the GI50 [16] was 1.46 µM. It also gave a TGI [16] of 3.25 µM, a GI50 [17] of 1.47 µM and a TGI [17] of 2.95 µM. The IC50 [6] was 5 µM, the GI50 [18] was 1.54 µM and the TGI [18] was 2.98 µM. It also gave a GI50 [19] of 1.35 µM, a TGI [19] of 2.91 µM and a GI50 [20] of 1.49 µM. For the same molecule, the TGI [20] was 2.89 µM, the growth at 10 µM [7] was 34.6% and the IC50 [8] was 3 µM. The GI50 [21] was 1.05 µM, the TGI [21] was 2.51 µM and the growth at 10 µM [9] was 30.9%. The growth at 10 µM [10] was -28.8%, the GI50 [22] was 1.25 µM and the TGI [22] was 2.82 µM. It also gave a GI50 [23] of 1.87 µM, an LC50 [23] of 8.01 µM and a TGI [23] of 3.88 µM. The growth at 10 µM [11] was 13.9%, the IC50 [12] was 3 µM and the growth at 10 µM [13] was 3.98%. It also gave a growth at 10 µM [14] of -27.6%.

In the case of `CCCCc1n(Cc2ccc3ccccc3c2)c2ccccc2[n+]1Cc1ccc2ccccc2c1.[Br-]`, the growth at 10 µM [1] is reported as -83.9%, the GI50 [15] is reported as 0.298 µM and the TGI [15] is reported as 1.35 µM. For the same molecule, the growth at 10 µM [2] was -81.1%, the solubility [3] was under 0.5 mg/mL and the IC50 [4] was 2 µM. It also gave a growth at 10 µM [5] of -72.7%, a GI50 [16] of 1.08 µM and a GI50 [17] of 1.17 µM. For the same molecule, the IC50 [6] was 2 µM, the GI50 [18] was 1.05 µM and the TGI [18] was 2.55 µM. It also gave a GI50 [19] of 0.436 µM, a GI50 [20] of 1.22 µM and a TGI [20] of 2.57 µM. The growth at 10 µM [7] was -82.2%, the IC50 [8] was 2 µM and the GI50 [21] was 0.371 µM. It also gave a TGI [21] of 1.7 µM, a growth at 10 µM [9] of -72.3% and a growth at 10 µM [10] of -77.2%. It also gave a GI50 [22] of 0.289 µM, a TGI [22] of 1.35 µM and a GI50 [23] of 1.04 µM. The TGI [23] was 2.42 µM, the growth at 10 µM [11] was -84.6% and the IC50 [12] was under 1 µM. It also gave a growth at 10 µM [13] of -76.8% and a growth at 10 µM [14] of -70.7%.
